Source: publication PMC6060173 (The Lancet. Infectious Diseases, 2018)
Where two headings read alike, the source gives them in different places.

What was measured:
[1] = tested on: Plasmodium vivax; test: Gametocytaemia by microscopy; assay type: in vivo; conditions: cohort 2b, P vivax, 600 mg
How it was run: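 Patients with P vivax malaria received one oral dose of the test compound: 400 mg in cohort 1b or 600 mg in cohort 2b. Gametocytaemia was assessed by microscopy throughout the 28-day follow-up. The measure was conversion from microscopy-negative at the start of treatment to gametocyte-positive.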

[2] = tested on: Plasmodium falciparum; test: Asexual parasite clearance parameters; assay type: in vivo; conditions: P falciparum
How it was run: (§1)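 Parasitaemia was counted by microscopy before one oral dose of the test compound and every 4 h over days 0–3. If two consecutive negative readings were not reached, the stay was extended to 7 days with counts every 6 h until clearance. Clearance kinetics, including lag time before parasite decline, followed WWARN statistical procedures. Kaplan-Meier analyses used a modified ITT population.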

[3] = tested on: P. falciparum Dd2 B2 clone; conditions: dhodh Gly181Cys mutation; cited from earlier work
[4] = tested on: P falciparum; conditions: for a 60 kg patient; cited from earlier work
[5] = tested on: P falciparum and P vivax field isolates; conditions: ex-vivo; cited from earlier work
[6] = cited from earlier work
[7] = tested on: Plasmodium falciparum; test: Phase 2a single-dose efficacy: PCR-adjusted ACPR, thick blood smear microscopy; assay type: in vivo; conditions: P falciparum
How it was run: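 P falciparum patients (1000–35 000 asexual parasites per μL) received one oral dose of 400 or 250 mg. Treatment failure was read by thick blood smear microscopy; the first cohort initially used quantitative PCR. PCR adjustment distinguished recrudescence from new infection. ACPR was scored at days 14 and 28. ITT included all dosed patients; per-protocol excluded those who vomited, took other medication, had protocol violations or lacked data.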

[8] = tested on: P falciparum; conditions: single dose of 400 mg administered 1 day before parasite challenge; cited from earlier work
[9] = tested on: Plasmodium vivax; test: Phase 2a single-dose efficacy: crude cure, thick blood smear microscopy; assay type: in vivo
How it was run: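 P vivax patients (1000–35 000 asexual parasites per μL) received one oral dose of 400, 600 or 800 mg. Crude cure meant clearance of asexual parasites within 7 days with no later recurrence, read by thick smear microscopy without PCR adjustment. It was scored at day 14, and cure at day 28. Rescue treatment was given if parasites remained at day 7. Analysis used ITT and per-protocol populations.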

[10] = target: PvDHODH enzyme; conditions: truncated recombinant enzymes; cited from earlier work
[11] = 12-lead and Holter ECG safety analysis in malaria patients; assay type: in vivo, human
How it was run: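 Adults with uncomplicated malaria (18–70 years, 45–90 kg) received one oral dose of the test compound in suspension, ideally fasted. QT interval was corrected by Fridericia (QTcF) and compared with baseline. PR and QRS intervals were also recorded during the study.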

[12] = Pharmacokinetics in malaria patients; assay type: in vivo, human
How it was run: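 A further sample was taken on day 5 or 7, depending on day-3 parasitaemia. Later samples were taken on days 10–11, 14, 17–18, 21, 24–25, 28 and 35. Parameters were AUC0-t, AUC0-168, AUC0-inf, Cmax, tmax, t1/2, C168h and λinf.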

[13] = tested on: P. falciparum; test: MIC/MPC estimate from nadir of parasitaemia in recrudescing patients; assay type: in vivo, Plasmodium falciparum; conditions: 400 mg
[14] = tested on: Plasmodium vivax; test: Asexual parasite clearance parameters; assay type: in vivo; conditions: P vivax
How it was run: as §1

[15] = tested on: Plasmodium falciparum DHODH; conditions: cited from earlier work
[16] = Adverse events in malaria patients; assay type: in vivo, human
How it was run: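 Patients received one oral dose of the test compound in suspension: 400 or 250 mg for P falciparum, and 400, 600 or 800 mg for P vivax. They were kept in clinic with checks every 4 h over days 0–3. Safety follow-up lasted 35 days. Safety was analysed in all patients who received at least one dose.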

[17] = cohort 1a (n=13), P falciparum, 400 mg
[18] = cohort 1b (n=5), P vivax, 400 mg
[19] = cohort 2a (n=11), P falciparum, 250 mg
[20] = cohort 2b (n=9), P vivax, 600 mg
[21] = cohort 3b (n=7), P vivax, 800 mg

Cc1cc(Nc2ccc(S(F)(F)(F)(F)F)cc2)n2nc(C(C)(F)F)nc2n1 [DSM265]
patients negative for gametocytaemia at baseline who became positive [1]: 13%
Profiles with lag ([2]; cohort 1a, 400 mg, 8 profiles analysed): 4
Profiles with lag ([2]; cohort 2a, 250 mg, 7 profiles analysed): 5
reduction in potency [3]: 26 times
predicted efficacious single curative dose [4]: 340 mg
efficacy for P falciparum compared with P vivax [5]: five-times better
duration of effectiveness (pharmacokinetic profile) ([6]; after a single oral dose in the range of 200–400 mg): more than 8 days
tolerability ([6]; healthy participants, single doses of ≤1200 mg): generally well tolerated
patients achieving ACPR at day 28 ([7]; 250 mg, ITT): 55%
patients achieving PCR-adjusted ACPR at day 14 ([7]; 250 mg, ITT): 73%
patients achieving ACPR at day 28 ([7]; 250 mg, per-protocol): 60%
patients achieving PCR-adjusted ACPR at day 14 ([7]; 250 mg, per-protocol): 80%
patients achieving PCR-adjusted ACPR at day 14 ([7]; 400 mg single oral dose, per-protocol): 100%
patients achieving ACPR at day 28 ([7]; 400 mg, ITT): 69%
patients achieving PCR-adjusted ACPR at day 14 ([7]; 400 mg, ITT): 85%
patients achieving ACPR at day 28 ([7]; 400 mg, per-protocol): 89%
protection from infection [8]: complete protection
patients achieving crude cure at day 14 ([9]; P vivax, 400 mg, ITT (five patients)): none
patients achieving crude cure at day 14 ([9]; P vivax, 400 mg, per-protocol (four patients)): none
patients achieving crude cure at day 14 ([9]; P vivax, 600 mg, ITT): 33%
patients achieving crude cure at day 14 ([9]; P vivax, 600 mg, per-protocol): 50%
patients achieving crude cure at day 14 ([9]; P vivax, 800 mg, ITT): 14%
patients achieving crude cure at day 14 ([9]; P vivax, 800 mg, per-protocol): 25%
patients achieving a cure at day 28 ([9]; P vivax, all doses): No patients
P vivax clearance ([9]; within the first 100 h, doses of 600 mg and 800 mg): 99–100%
IC50 for the PvDHODH enzyme relative to PfDHODH [10]: two times higher
values for QTcF recorded ([11]; in a few patients): 450 to 500 ms
QTcF changes from baseline ([11]; more patients with P falciparum than P vivax): 30 to 60 ms
dose proportionality based on Cmax and AUC0-∞ ([12]; P falciparum patients, 250 mg or 400 mg): dose proportional
dose proportionality of exposure ([12]; P vivax patients, 400 mg to 800 mg): slightly subproportional
Tmax ([12]; human, plasma, oral, tmax, seen for the other patients): 6 to 8 h
estimated duration of exposure greater than the minimum parasiticidal concentration [13]: around 10 days
Profiles with lag ([14]; cohort 1b, 400 mg, 4 profiles analysed): 3
Profiles with lag ([14]; cohort 2b, 600 mg, 9 profiles analysed): 3
Profiles with lag ([14]; cohort 3b, 800 mg, 6 profiles analysed): 1
in-vitro selectivity for Plasmodium falciparum DHODH over its human ortholog [15]: very high
patients with headache ([16]; all 45 patients): 40%
patients with pyrexia ([16]; all 45 patients): 44%
abnormal haematology laboratory results considered clinically significant ([16]; all patients): No patients
treatment-related serious adverse events or adverse events leading to study discontinuation ([16]; all patients): no patients
Adverse event of special interest [16, 17]: 2 (15%) number of patients (%)
Any adverse event [16, 17]: 10 (77%) number of patients (%)
Serious adverse event [16, 17]: 0 number of patients (%)
Severe adverse event [16, 17]: 0 number of patients (%)
Treatment-related adverse event [16, 17]: 3 (23%) number of patients (%)
Adverse event of special interest [16, 18]: 0 number of patients (%)
Any adverse event [16, 18]: 4 (80%) number of patients (%)
Serious adverse event [16, 18]: 0 number of patients (%)
Severe adverse event [16, 18]: 1 (20%) number of patients (%)
Treatment-related adverse event [16, 18]: 1 (20%) number of patients (%)
Adverse event of special interest [16, 19]: 3 (27%) number of patients (%)
Any adverse event [16, 19]: 7 (64%) number of patients (%)
Serious adverse event [16, 19]: 1 (9%) number of patients (%)
Severe adverse event [16, 19]: 2 (18%) number of patients (%)
Treatment-related adverse event [16, 19]: 2 (18%) number of patients (%)
Adverse event of special interest [16, 20]: 1 (11%) number of patients (%)
Any adverse event [16, 20]: 7 (78%) number of patients (%)
Serious adverse event [16, 20]: 0 number of patients (%)
Severe adverse event [16, 20]: 0 number of patients (%)
Treatment-related adverse event [16, 20]: 0 number of patients (%)
Adverse event of special interest [16, 21]: 0 number of patients (%)
Any adverse event [16, 21]: 6 (86%) number of patients (%)
Serious adverse event [16, 21]: 0 number of patients (%)
Severe adverse event [16, 21]: 0 number of patients (%)
Treatment-related adverse event [16, 21]: 0 number of patients (%)
tolerability ([16]; single oral dose 250-800 mg, all patients): well tolerated

Cc1cc(Nc2ccc(C(F)(F)F)nc2)n2nc(C(C)(F)F)nc2n1 [DSM421, reference compound]
efficacy for P falciparum compared with P vivax [5]: equal efficacy
